Laboratory results reported in ChEMBL document CHEMBL4706580, “4-Amino-1,2,4-triazole-3-thione-derived Schiff bases as metallo-β-lactamase inhibitors” (Eur J Med Chem, 2020).
Active and inactive are the calls of the source. No cut-off for these calls is given here.

What was measured:
[1] = Inhibition of beta-lactamase VIM2 (unknown origin) expressed in Escherichia coli BL21(DE3) using imipenem as substrate by measuring substrate hydrolysis at 200 uM by spectrophotometric analysis
Summary of the method: (§1)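 Purified enzyme (overproduced in E. coli BL21(DE3), pET-9a; ion-exchange and gel filtration), 1-70 nM final. Reporter substrate 150 μM imipenem, read at 300 nm, 30 °C, 50 mM HEPES pH 7.5. Single-point screen at 100 or 200 μM; Ki from v0/vi vs [I] (0.5–1,000 μM final) assuming competitive inhibition, or Dixon plot. Triplicate.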

[2] = Inhibition of beta-lactamase IMP-1 (unknown origin) expressed in Escherichia coli LZ2310 assessed as potentiation of ceftazidime antibacterial activity by measuring ceftazidime induced diameter of inhibition zone at 40 uM incubated for 18 hrs by disk diffusion method (reference value: 9 mm)
Summary of the method: (§2)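 Efflux-deficient E. coli LZ2310 (NorE, MdfA, AcrA knocked out) carrying pLB-II with the cloned MBL gene. Mueller-Hinton, CLSI disk diffusion; antibiotic disks (30 µg cefoxitin for VIM-2, 10 µg ampicillin for VIM-4, 30 µg ceftazidime for NDM-1/IMP-1) loaded with inhibitor in DMSO (≤15 µL). Zone diameter after 18 h, 35 ± 1 °C; DMSO and 220 µg EDTA controls. Triplicate.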

[3] = Inhibition of beta-lactamase VIM-4 (unknown origin) expressed in Escherichia coli LZ2310 assessed as potentiation of ampicillin antibacterial activity by measuring ampicillin induced diameter of inhibition zone at 40 uM incubated for 18 hrs by disk diffusion method (reference value: 6 mm); summary of the method: as §2
[4] = Inhibition of beta-lactamase VIM2 (unknown origin) expressed in Escherichia coli BL21(DE3) using imipenem as substrate by measuring substrate hydrolysis at 100 uM by spectrophotometric analysis; summary of the method: as §1
[5] = Inhibition of beta-lactamase L1 (unknown origin) expressed in Escherichia coli BL21(DE3) using nitrocefin as substrate by measuring substrate hydrolysis preincubated for 30 mins by spectrophotometric analysis
Summary of the method: (§3)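 Enzyme 0.2–0.8 nM in 25 mM HEPES pH 7.5 with 50 μM ZnCl2 final, pre-incubated 30 min at 21 °C with inhibitor (100 μM screen). Nitrocefin 100 μM final, read at 482 nm, 30 °C. Residual activity vs three uninhibited samples; Ki (1–100 μM inhibitor) from Hanes linearization, competitive model. Triplicate.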

[6] = Inhibition of beta-lactamase VIM4 (unknown origin) expressed in Escherichia coli BL21(DE3) using imipenem as substrate by measuring substrate hydrolysis by spectrophotometric analysis; summary of the method: as §1
[7] = Inhibition of beta-lactamase CphA (unknown origin) expressed in Escherichia coli BL21(DE3) using imipenem as substrate by measuring substrate hydrolysis at 200 uM by spectrophotometric analysis
[8] = Inhibition of beta-lactamase CphA (unknown origin) expressed in Escherichia coli BL21(DE3) using imipenem as substrate by measuring substrate hydrolysis at 100 uM by spectrophotometric analysis
Summary of the method: (§4)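 Enzyme 0.2–0.8 nM in 15 mM cacodylate pH 6.5, no added zinc, pre-incubated 30 min at 21 °C with inhibitor (100 μM screen). Imipenem substrate added from 10 mM stock; hydrolysis at 300 nm, 30 °C. Residual activity vs three uninhibited samples; Ki (1–100 μM inhibitor) by Hanes linearization, competitive model. Triplicate.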

[9] = Inhibition of beta-lactamase IMP-1 (unknown origin) expressed in Escherichia coli BL21(DE3) using imipenem as substrate by measuring substrate hydrolysis by spectrophotometric analysis; summary of the method: as §1
[10] = Inhibition of beta-lactamase L1 (unknown origin) expressed in Escherichia coli BL21(DE3) using nitrocefin as substrate by measuring substrate hydrolysis at 100 uM preincubated for 30 mins by spectrophotometric analysis; summary of the method: as §3
[11] = Inhibition of beta-lactamase VIM4 (unknown origin) expressed in Escherichia coli BL21(DE3) using imipenem as substrate by measuring substrate hydrolysis at 200 uM by spectrophotometric analysis; summary of the method: as §1
[12] = Inhibition of beta-lactamase IMP-1 (unknown origin) expressed in Escherichia coli BL21(DE3) using imipenem as substrate by measuring substrate hydrolysis at 100 uM by spectrophotometric analysis; summary of the method: as §1
[13] = Inhibition of beta-lactamase VIM4 (unknown origin) expressed in Escherichia coli BL21(DE3) using imipenem as substrate by measuring substrate hydrolysis at 100 uM by spectrophotometric analysis; summary of the method: as §1
[14] = Inhibition of beta-lactamase NDM-1 (unknown origin) expressed in Escherichia coli LZ2310 assessed as potentiation of ceftazidime antibacterial activity by measuring ceftazidime induced diameter of inhibition zone at 40 uM incubated for 18 hrs by disk diffusion method (reference value: 15 mm); summary of the method: as §2
[15] = Inhibition of beta-lactamase NDM1 (unknown origin) expressed in Escherichia coli BL21(DE3) using cefotaxime/nitrocefin as substrate by measuring substrate hydrolysis by spectrophotometric analysis
Summary of the method: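 His-tagged enzyme from E. coli BL21(DE3) pET-15b, affinity-purified, 1-70 nM final. Reporter substrate 120 μM cefotaxime (260 nm) or 100 μM nitrocefin (482 nm), 30 °C, 50 mM HEPES pH 7.5. Inhibitor 0.5–1,000 μM final; competitive Ki from v0/vi vs [I] slope or Dixon plot. Triplicate.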

[16] = Inhibition of beta-lactamase IMP-1 (unknown origin) expressed in Escherichia coli BL21(DE3) using imipenem as substrate by measuring substrate hydrolysis at 200 uM by spectrophotometric analysis; summary of the method: as §1
[17] = Inhibition of beta-lactamase CphA (unknown origin) expressed in Escherichia coli BL21(DE3) using imipenem as substrate by measuring substrate hydrolysis by spectrophotometric analysis; summary of the method: as §4
[18] = Inhibition of beta-lactamase NDM1 (unknown origin) expressed in Escherichia coli BL21(DE3) using cefotaxime/nitrocefin as substrate by measuring substrate hydrolysis at 100 uM by spectrophotometric analysis
[19] = Inhibition of beta-lactamase VIM-2 (unknown origin) expressed in Escherichia coli LZ2310 assessed as potentiation of cefoxitin antibacterial activity by measuring cefoxitin induced diameter of inhibition zone at 40 uM incubated for 18 hrs by disk diffusion method (reference value: 14 mm); summary of the method: as §2
[20] = Inhibition of beta-lactamase L1 (unknown origin) expressed in Escherichia coli BL21(DE3) using nitrocefin as substrate by measuring substrate hydrolysis at 200 uM preincubated for 30 mins by spectrophotometric analysis
[21] = Inhibition of beta-lactamase NDM1 (unknown origin) expressed in Escherichia coli BL21(DE3) using cefotaxime/nitrocefin as substrate by measuring substrate hydrolysis at 200 uM by spectrophotometric analysis
[22] = Inhibition of beta-lactamase VIM2 (unknown origin) expressed in Escherichia coli BL21(DE3) using imipenem as substrate by measuring substrate hydrolysis by spectrophotometric analysis; summary of the method: as §1

Compound	inhibition [1]	inhibition zone (IZ) [2]	inhibition [4]	Ki [5]	inhibition [7]	inhibition [8]	Ki [9]	inhibition [10]	inhibition [12]	inhibition [13]	Ki [17]	inhibition [18]	inhibition [21]	further results
S=c1[nH]nc(-c2cc(Cl)cc(Cl)c2)n1/N=C/c1ccc(OCc2ccccc2)cc1	inactive	9 mm	inactive	18 µM	inactive	inactive	0.1 µM							inhibition zone (IZ) [3]: 6 mm; Ki [6]: 0.6 µM
Oc1ccc(/C=N/n2c(CC(c3ccccc3)c3ccccc3)n[nH]c2=S)c(O)c1					inactive	inactive		35%	35%	inactive				inhibition [11]: inactive
S=c1[nH]nc(-c2ccc(Cl)cc2)n1/N=C/c1ccc(OCc2ccccc2)cc1	inactive		inactive					40%	inactive	inactive				inhibition zone (IZ) [14]: 15 mm; inhibition [11]: inactive; Ki [15]: 4.1 µM; inhibition [16]: inactive
COc1ccc(/C=N/n2c(-c3ccccc3C)n[nH]c2=S)c(O)c1		9 mm	58%				9 µM	55%		55%	32 µM	32%		
O=C(O)c1ccccc1/C=N/n1c(C(c2ccccc2)c2ccccc2)n[nH]c1=S		9 mm		0.1 µM					inactive		13 µM			inhibition zone (IZ) [14]: 15 mm; inhibition zone (IZ) [19]: 14 mm; Ki [6]: 9 µM; Ki [15]: 4.1 µM; inhibition [16]: inactive
S=c1[nH]nc(-c2ccccc2)n1/N=C/c1ccccc1	inactive		inactive		inactive	inactive		inactive	60%	inactive		inactive	inactive	inhibition [20]: inactive; inhibition [11]: inactive
O=C(O)c1ccccc1/C=N/n1c(-c2ccccn2)n[nH]c1=S	inactive		inactive		inactive	inactive		inactive	inactive	62%			60%	inhibition [20]: inactive; inhibition [16]: inactive
Oc1ccc(/C=N/n2c(Cc3ccccc3)n[nH]c2=S)c(O)c1			30%		inactive	inactive		46%	37%	47%		inactive	inactive	
O=C(O)c1ccccc1/C=N/n1c(-c2ccncc2)n[nH]c1=S					inactive	inactive		32%	45%	73%			50%	
S=c1[nH]nc(CC(c2ccccc2)c2ccccc2)n1/N=C/c1ccc(OCc2ccccc2)cc1	inactive		inactive			30%		inactive	30%	inactive				inhibition zone (IZ) [14]: 15 mm; inhibition [20]: inactive; inhibition [11]: inactive
Oc1ccc(/C=N/n2c(-c3cccc4ccccc34)n[nH]c2=S)c(O)c1	inactive	10 mm	inactive	2 µM			10 µM			32%	4 µM	inactive	inactive	inhibition zone (IZ) [3]: 6 mm
Cc1ccccc1-c1n[nH]c(=S)n1/N=C/c1ccccc1[N+](=O)[O-]	inactive	9 mm	inactive	30 µM			11 µM				5 µM	inactive	inactive	inhibition zone (IZ) [3]: 6 mm; Ki [6]: 2.4 µM
S=c1[nH]nc(-c2cccc3ccccc23)n1/N=C/c1ccc(OCc2ccccc2)cc1	inactive	9 mm	inactive	30 µM			0.1 µM				4 µM	inactive	inactive	inhibition zone (IZ) [19]: 14 mm; Ki [6]: 2.4 µM
Oc1ccc(/C=N/n2c(-c3ccc(Cl)cc3)n[nH]c2=S)c(O)c1					inactive	inactive		54%	67%	63%				inhibition zone (IZ) [14]: 15 mm; Ki [15]: 3.1 µM
Oc1ccc(/C=N/n2c(COc3ccc4ccccc4c3)n[nH]c2=S)c(O)c1			30%		inactive	inactive		40%	33%	60%		inactive	inactive	
Cc1ccccc1-c1n[nH]c(=S)n1/N=C/c1ccc(C(=O)O)cc1		9 mm					11 µM	59%		57%	31 µM	inactive	inactive	inhibition zone (IZ) [19]: 14 mm; Ki [22]: 11 µM
Cc1ccccc1-c1n[nH]c(=S)n1/N=C/c1ccccc1O			62%		inactive	inactive		inactive	41%	38%		inactive	inactive	inhibition [20]: inactive
Cc1ccccc1-c1n[nH]c(=S)n1/N=C/c1cccc(-c2cccc(C(=O)O)c2)c1		9 mm		0.9 µM			9 µM				40 µM	inactive	inactive	inhibition zone (IZ) [19]: 14 mm; inhibition zone (IZ) [3]: 6 mm; Ki [6]: 0.3 µM; Ki [22]: 1.1 µM
